Data set [1] can be described thus: Antiproliferative activity against mouse TAMH cells after 24 hrs by CellTiter-Glo assay. The format is ADME, cell-based.
In data set [2] the test system is MOLM-14. Kind of data set: Induction of apoptosis in human MOLM14 cells assessed as early apoptotic cells at 3 uM after 48 hrs by Annexin-V FITC/propidium iodide staining based flow cytometry (reference value: 3.6 to 3.7%). The format is functional. The method, boiled down: (§1)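 MOLM-14 cells treated 48 h at the stated concentrations; doxorubicin as positive control. Stained with Annexin V-FITC and propidium iodide and analysed by flow cytometry (at least 10,000 events). Gated quadrants: Annexin V−/PI− viable, Annexin V+/PI− early apoptotic, Annexin V+/PI+ late apoptotic.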

Data set [3] in a line: Antiproliferative activity against human KG1 cells after 48 hrs by CellTiter-Glo assay. The format is functional, cell-based. Particulars: KG-1, 48 h.
Data set [4] deals with Tyrosine-protein kinase JAK2 (Homo sapiens), O60674 [V617F]. Kind of data set: Induction of JAK2 V617F mutant phosphorylation at Y1007/8 residues in HEL 92.1.7 cells at 0.1 to 1 uM after 1 hr by immunoblot method. The data set is classed as cell-based. The method, boiled down:
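HEL92.1.7 cells seeded at 5x10^5/mL and treated 1 h at 0, 0.1, 0.5 and 1 μM. Lysed in RIPA with phosphatase/protease inhibitors, run on 10% SDS-PAGE and blotted to PVDF. Probed for acetyl-tubulin, acetyl-H3 (Lys9/Lys14), p-JAK2 (Y1007/1008) and p-STAT5 (Tyr694); membranes re-probed for tubulin, H3, JAK2 and STAT5. Quantified by densitometry.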

A short description of data set [5]: Antiproliferative activity against human NKYS cells after 48 hrs by CellTiter-Glo assay. The format is functional, cell-based.
The subject of data set [6] is MOLM-14. Kind of data set: Induction of apoptosis in human MOLM14 cells assessed as early apoptotic cells at 0.75 uM after 48 hrs by Annexin-V FITC/propidium iodide staining based flow cytometry (reference value: 3.6 to 3.7%). The format is functional. Summed up: as §1
In data set [7] the target is Tyrosine-protein kinase JAK2 (Homo sapiens, UniProt O60674). The experiment in a line: Inhibition of human JAK2 JH1 catalytic domain (A829 to G1132 residues) expressed in mammalian expression system assessed as residual activity at 100 nM by KINOMEScan assay relative to control. Summed up: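 DiscoveRx KINOMEscan competition binding against ATP sites in a 97-kinase panel, with compound at 100 nM. Binding reported as % of control.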

Data set [8] deals with Mast/stem cell growth factor receptor Kit (Homo sapiens), P10721 [V559D,T670I]. The experiment in a line: Inhibition of human KIT (Y545 to D952 residues) V559D/T670I double mutant expressed in bacterial expression system assessed as residual activity at 100 nM by KINOMEScan assay relative to control. Summed up:
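Done by DiscoveRx as an ATP-site binding panel covering 97 kinases across the kinome. It measures binding rather than inhibition of phosphate transfer. The compound was tested at 100 nM, and the result is expressed as percent of control binding.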

Another data set has as its target Histone deacetylase 11 (Homo sapiens, UniProt Q96DB2). The experiment in a line: Inhibition of human recombinant N-terminal His-tagged HDAC11 (1 to 347 residues) expressed in baculovirus infected insect cells preincubated with enzyme followed by fluorogenic Arg-His-Lys-Lys(Ac)-AMC substrate addition measured after 2 hrs by fluorescence assay relative to control.

The nature of data set [9]: Antiproliferative activity against human OPM2 cells after 48 hrs by CellTiter-Glo assay. The format is functional, cell-based. The following applies: OPM-2, 48 h. The method, boiled down:
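OPM2 grown in RPMI 1640 with 10% FBS and penicillin/streptomycin at 37 °C, 5% CO2. Treated at 25,000 cells/well in triplicate for 48 h. Viability read by CellTiter-Glo luminescence. IC50 taken from a sigmoidal fit of % viability vs log concentration.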

The nature of data set [10]: Growth inhibition of human HL60 cells at 4 uM relative to control. Particulars: HL-60, read-out: GI. The data set is classed as functional.
The target of data set [11] is Mitogen-activated protein kinase 8 (Homo sapiens, UniProt P45983). Kind of data set: Inhibition of full length human MAPK8 (M1 to Q384 residues) expressed in mammalian expression system by KINOMEScan assay.
Data set [12] concerns the target Histone deacetylase 4 (Homo sapiens) (UniProt P56524). The experiment in a line: Inhibition of human recombinant N-terminal GST-tagged C-terminal His-tagged HDAC4 (627 to 1084 residues) expressed in insect cells at 10 uM preincubated with enzyme followed by acetyl-Lys(trifluoroacetyl)-AMC substrate addition measured after 2 hrs by fluorescence assay relative to control. The method, boiled down:
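HDAC enzyme in 50 mM Tris-HCl pH 8.0, 137 mM NaCl, 2.7 mM KCl, 1 mM MgCl2 was pre-incubated with compound dosed from DMSO. The reaction was started with the class IIa substrate acetyl-Lys(trifluoroacetyl)-AMC and run 2 h at 30 °C. Developer with trichostatin A stopped it, and fluorescence (Ex/Em 360/460 nm) was read at plateau. Single test concentration 10 µM.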

Data set [13] in a line: Antiproliferative activity against human MCF7 cells after 72 hrs by MTT assay. The data set is classed as functional, cell-based. The following applies: MCF7, 72 h.
The target in data set [14] is Mitogen-activated protein kinase 10 (Homo sapiens, UniProt P53779). The experiment in a line: Inhibition of full length human MAPK10 (V28 to Q422 residues) expressed in mammalian expression system by KINOMEScan assay.
The nature of data set [15]: Half life in rat liver microsomes at 3 uM preincubated for 5 mins followed by NADPH addition by LC-MS/MS analysis. The format is ADME. The method, boiled down: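 Male and female rat liver microsomes (0.3 mg protein/mL final) with compound at 3 μM final in 0.1 M phosphate buffer pH 7.4. Preincubated 5 min at 37 °C, then started with NADPH (1 mM final). Sampled at 0, 5, 10, 15, 30 and 45 min and quenched with cold acetonitrile containing internal standard. Read by LC-MS/MS; run in triplicate; midazolam (3 μM) as positive control.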

The source made the active and inactive calls. The rule behind the calls is not given here.

Chain of Histone deacetylase 11 (Q96DB2 whole entry, the tested form may be a part): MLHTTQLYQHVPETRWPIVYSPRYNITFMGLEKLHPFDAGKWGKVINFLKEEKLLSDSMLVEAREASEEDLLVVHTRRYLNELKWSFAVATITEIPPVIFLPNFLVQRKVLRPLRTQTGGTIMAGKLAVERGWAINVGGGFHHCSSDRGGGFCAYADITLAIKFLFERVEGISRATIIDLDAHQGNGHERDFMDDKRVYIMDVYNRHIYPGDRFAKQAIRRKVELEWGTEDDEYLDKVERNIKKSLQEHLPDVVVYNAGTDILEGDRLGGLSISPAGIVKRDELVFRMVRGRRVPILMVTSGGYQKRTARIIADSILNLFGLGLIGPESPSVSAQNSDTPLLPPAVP
Chain of Mast/stem cell growth factor receptor Kit (Homo sapiens), P10721 [V559D,T670I] (P10721 whole entry V559D/T670I, the tested form may be a part): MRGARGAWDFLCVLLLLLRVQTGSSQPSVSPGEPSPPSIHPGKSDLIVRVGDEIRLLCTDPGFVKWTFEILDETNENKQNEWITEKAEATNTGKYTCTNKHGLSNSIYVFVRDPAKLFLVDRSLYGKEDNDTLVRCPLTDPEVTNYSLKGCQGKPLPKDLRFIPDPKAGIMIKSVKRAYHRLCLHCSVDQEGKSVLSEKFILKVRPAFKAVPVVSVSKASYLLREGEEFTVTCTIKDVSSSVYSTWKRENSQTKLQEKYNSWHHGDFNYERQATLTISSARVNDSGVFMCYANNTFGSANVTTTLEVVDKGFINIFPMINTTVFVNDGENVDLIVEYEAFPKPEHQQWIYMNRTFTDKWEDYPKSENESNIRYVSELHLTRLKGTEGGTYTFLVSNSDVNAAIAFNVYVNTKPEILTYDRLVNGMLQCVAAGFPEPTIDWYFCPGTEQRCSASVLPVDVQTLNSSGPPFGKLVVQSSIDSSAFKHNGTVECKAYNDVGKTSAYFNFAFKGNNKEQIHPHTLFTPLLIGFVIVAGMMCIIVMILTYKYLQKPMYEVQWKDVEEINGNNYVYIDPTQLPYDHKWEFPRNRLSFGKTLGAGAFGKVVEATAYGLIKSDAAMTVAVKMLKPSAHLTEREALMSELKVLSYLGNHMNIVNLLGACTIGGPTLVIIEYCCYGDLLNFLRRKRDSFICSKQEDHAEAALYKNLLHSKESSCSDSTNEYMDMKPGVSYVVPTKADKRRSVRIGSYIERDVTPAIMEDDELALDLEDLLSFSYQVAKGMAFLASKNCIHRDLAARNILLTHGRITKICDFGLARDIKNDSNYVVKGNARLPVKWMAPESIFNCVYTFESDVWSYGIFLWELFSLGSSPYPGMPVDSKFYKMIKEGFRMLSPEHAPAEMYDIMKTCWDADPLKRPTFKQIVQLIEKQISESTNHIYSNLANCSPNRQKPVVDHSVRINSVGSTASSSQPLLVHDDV
Chain of Histone deacetylase 4 (Homo sapiens) (P56524 whole entry, the tested form may be a part): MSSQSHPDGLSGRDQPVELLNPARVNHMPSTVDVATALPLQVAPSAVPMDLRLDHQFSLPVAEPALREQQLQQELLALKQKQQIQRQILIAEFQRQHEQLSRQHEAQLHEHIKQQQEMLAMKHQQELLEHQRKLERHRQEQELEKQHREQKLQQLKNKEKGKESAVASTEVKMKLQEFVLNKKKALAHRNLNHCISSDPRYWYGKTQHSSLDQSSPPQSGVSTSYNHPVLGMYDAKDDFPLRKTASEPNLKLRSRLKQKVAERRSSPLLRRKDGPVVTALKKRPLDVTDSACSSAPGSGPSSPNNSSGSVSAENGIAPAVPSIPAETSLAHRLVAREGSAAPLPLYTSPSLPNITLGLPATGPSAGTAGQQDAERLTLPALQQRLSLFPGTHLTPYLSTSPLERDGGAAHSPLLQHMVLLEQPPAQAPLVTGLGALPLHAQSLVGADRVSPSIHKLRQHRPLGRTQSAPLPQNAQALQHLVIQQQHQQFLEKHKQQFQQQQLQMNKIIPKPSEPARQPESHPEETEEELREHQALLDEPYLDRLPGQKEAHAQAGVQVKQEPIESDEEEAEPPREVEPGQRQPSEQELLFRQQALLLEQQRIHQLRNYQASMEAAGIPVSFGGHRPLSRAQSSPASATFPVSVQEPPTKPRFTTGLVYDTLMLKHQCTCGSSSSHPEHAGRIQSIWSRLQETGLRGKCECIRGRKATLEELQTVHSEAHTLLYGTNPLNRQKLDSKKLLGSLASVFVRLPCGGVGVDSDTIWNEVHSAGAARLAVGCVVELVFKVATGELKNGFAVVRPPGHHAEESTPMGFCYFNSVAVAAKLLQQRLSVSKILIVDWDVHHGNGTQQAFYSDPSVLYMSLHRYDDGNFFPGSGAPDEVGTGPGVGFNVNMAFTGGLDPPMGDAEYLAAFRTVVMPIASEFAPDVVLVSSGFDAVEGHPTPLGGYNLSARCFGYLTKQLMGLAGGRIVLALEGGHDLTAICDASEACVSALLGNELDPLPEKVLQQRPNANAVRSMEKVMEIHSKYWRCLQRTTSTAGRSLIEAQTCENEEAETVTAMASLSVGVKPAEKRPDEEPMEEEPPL
Chain of Mitogen-activated protein kinase 10 (P53779 whole entry, the tested form may be a part): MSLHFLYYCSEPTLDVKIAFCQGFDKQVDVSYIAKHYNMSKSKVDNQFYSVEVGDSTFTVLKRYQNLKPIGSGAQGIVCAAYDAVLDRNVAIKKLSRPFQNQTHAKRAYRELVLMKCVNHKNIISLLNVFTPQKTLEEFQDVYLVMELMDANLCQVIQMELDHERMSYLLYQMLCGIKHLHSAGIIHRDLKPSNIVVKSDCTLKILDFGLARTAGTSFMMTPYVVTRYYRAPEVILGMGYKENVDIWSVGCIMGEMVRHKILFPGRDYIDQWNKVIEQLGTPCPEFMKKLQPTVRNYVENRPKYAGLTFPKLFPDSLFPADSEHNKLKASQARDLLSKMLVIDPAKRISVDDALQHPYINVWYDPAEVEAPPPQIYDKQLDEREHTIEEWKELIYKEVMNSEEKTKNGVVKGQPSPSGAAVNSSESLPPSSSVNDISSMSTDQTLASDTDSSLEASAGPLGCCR
Chain of Tyrosine-protein kinase JAK2 (Homo sapiens), O60674 [V617F] (O60674 whole entry V617F): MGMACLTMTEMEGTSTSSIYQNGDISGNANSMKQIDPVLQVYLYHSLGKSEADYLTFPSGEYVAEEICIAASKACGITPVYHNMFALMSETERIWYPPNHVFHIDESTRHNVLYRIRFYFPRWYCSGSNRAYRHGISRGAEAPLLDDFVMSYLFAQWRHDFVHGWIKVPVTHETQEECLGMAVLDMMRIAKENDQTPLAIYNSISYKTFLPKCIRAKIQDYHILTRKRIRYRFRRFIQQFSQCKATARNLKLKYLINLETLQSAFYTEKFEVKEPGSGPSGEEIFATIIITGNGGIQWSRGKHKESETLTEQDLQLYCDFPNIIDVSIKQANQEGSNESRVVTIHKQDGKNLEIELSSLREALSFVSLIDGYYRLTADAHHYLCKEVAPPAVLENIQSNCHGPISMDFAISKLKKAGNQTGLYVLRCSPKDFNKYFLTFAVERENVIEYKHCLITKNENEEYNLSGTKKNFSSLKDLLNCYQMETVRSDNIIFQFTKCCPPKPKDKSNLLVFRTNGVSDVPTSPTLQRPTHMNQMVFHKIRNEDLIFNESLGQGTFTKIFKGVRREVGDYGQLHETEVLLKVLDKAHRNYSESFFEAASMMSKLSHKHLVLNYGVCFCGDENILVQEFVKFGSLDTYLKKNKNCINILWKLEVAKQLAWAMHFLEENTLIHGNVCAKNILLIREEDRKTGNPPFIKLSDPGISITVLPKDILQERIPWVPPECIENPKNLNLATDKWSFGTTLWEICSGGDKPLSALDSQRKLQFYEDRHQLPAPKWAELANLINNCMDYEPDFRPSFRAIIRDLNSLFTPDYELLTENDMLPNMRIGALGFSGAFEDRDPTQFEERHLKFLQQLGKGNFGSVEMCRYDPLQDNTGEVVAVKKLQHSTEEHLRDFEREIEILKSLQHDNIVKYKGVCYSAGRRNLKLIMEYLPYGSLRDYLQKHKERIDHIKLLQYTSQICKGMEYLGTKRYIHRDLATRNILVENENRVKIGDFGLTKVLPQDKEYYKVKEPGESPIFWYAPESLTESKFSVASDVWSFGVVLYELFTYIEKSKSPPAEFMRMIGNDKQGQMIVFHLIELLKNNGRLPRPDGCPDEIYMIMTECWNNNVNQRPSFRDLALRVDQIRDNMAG
Chain of Tyrosine-protein kinase JAK2 (O60674 whole entry, the tested form may be a part): as the sequence (O60674 whole entry V617F) above, with F617V counted along it
Chain of Mitogen-activated protein kinase 8 (P45983 whole entry, the tested form may be a part): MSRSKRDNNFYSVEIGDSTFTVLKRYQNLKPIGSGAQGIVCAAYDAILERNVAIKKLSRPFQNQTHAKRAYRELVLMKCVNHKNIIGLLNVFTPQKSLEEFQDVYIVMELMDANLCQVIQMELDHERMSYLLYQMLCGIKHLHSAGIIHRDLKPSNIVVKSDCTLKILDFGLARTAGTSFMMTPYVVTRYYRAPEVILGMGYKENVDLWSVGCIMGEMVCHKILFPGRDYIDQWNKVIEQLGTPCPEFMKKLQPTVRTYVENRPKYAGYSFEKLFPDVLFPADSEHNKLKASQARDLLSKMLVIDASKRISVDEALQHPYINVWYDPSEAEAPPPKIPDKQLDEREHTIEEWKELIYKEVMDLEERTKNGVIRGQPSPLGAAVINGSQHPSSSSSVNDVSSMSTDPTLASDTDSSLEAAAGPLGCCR

As for `O=C(CCCCCCOc1ccc2cc1COC/C=C/COCc1cccc(c1)-c1ccnc(n1)N2)NO`, the 50% inhibitory concentration (IC50) in data set [1] was 9570 nM; in data set [3], 1630 nM; in [5], 1080 nM; on Histone deacetylase 11 it was 930 nM; in [9] it was 2050 nM; in data set [11] it was 1000 to 10000 nM. The values for the IC50 in [13] and in data set [14] were 1470 nM and 1000 to 10000 nM, respectively. The Activity in the data set on MOLM-14 [2] was determined as 24.4%; with MOLM-14 [6] it was 13.3%; in data set [7], 0%; in data set [8], 31%. Besides, in data set [4], the outcome was Active. In addition, the inhibition of growth at 4 µM in data set [10] amounted to 47%. Further, in [12], the inhibition stood at 8.6%. Also, the half-life at 3 µM in data set [15] was in the range of 17.3 to 26.3 min.

(Values after ChEMBL document CHEMBL3877241 (J Med Chem, 2016).)
